Measured values as given in PMC11929782 (Scientific Reports, 2025).
Ends that are not written are not given here.

Experiments:
[1] = target: T1, IL17RC (Homo sapiens, UniProt Q8NAC3); assay: ELISA binding assay, IL17RC; conditions: read at 450 nm
T1 sequence (Q8NAC3 21-791): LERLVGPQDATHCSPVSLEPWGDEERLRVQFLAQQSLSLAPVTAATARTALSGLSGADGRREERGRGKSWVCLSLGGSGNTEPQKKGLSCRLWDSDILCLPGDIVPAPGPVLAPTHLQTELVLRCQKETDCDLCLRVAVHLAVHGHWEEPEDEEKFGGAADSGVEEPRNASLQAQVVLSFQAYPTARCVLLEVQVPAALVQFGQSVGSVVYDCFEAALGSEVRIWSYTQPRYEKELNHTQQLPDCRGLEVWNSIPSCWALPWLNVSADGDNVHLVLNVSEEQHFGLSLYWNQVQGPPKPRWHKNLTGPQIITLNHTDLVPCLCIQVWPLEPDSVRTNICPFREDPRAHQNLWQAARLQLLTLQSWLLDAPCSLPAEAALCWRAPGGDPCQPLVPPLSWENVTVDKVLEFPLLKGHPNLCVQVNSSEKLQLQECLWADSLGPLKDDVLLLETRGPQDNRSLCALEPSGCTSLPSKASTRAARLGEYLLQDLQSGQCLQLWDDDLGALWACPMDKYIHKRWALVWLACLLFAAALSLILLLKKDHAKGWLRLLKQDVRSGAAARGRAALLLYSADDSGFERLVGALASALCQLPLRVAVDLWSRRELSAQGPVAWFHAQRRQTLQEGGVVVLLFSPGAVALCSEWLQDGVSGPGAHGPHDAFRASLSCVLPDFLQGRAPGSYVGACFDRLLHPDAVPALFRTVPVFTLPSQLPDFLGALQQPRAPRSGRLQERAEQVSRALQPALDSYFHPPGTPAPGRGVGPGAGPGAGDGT

[2] = test system: THP-1 cells; assay: Cytotoxicity, CCK-8 assay; format: cell-based, human; conditions: THP-1, normal and IL17RA-deficient cells, varying concentrations, 24 h
Outline: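 THP-1 cells were cultured in RPMI1640 (0.05 mM β-mercaptoethanol, 10% FBS). They were made into M1 macrophages with 100 ng/ml PMA for 120 h, then 1 µg/ml LPS plus 20 ng/ml IFNγ for 24 h. IL17RA was knocked down by siRNA, with cells harvested at 48 h. Normal and knockdown cells (1 × 10⁴ cells/ml) received test compound at varied concentrations for 24 h. CCK-8 for 4 h; A450. Mean ± SEM, ≥3 independent experiments.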

[3] = target: IL17A (Homo sapiens, UniProt Q16552); assay: ELISA binding assay, IL17A; conditions: read at 450 nm
Chain of IL17A (Q16552 24-155, species assumed): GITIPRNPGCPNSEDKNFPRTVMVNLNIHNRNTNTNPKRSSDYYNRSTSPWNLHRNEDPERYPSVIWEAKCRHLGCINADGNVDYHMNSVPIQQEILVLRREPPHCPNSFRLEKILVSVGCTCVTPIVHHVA

[4] = test system: RAW264.7 cells; assay: Cytotoxicity, CCK-8 assay; format: cell-based, murine; conditions: RAW264.7, normal and IL17RA-deficient cells, varying concentrations, 24 h
Outline: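 RAW264.7 cells were cultured in RPMI1640 (0.05 mM β-mercaptoethanol, 10% FBS) and polarized to M1 with 1 µg/ml LPS plus 20 ng/ml IFNγ for 24 h. IL17RA was knocked down by siRNA transfection, with cells harvested at 48 h. Normal and knockdown cells (1 × 10⁴ cells/ml) were treated 24 h with varied test compound concentrations. CCK-8 was added for 4 h, then absorbance read at 450 nm. Mean ± SEM, ≥3 independent experiments.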

[5] = test system: NIH3T3 cells; assay: Cytotoxicity, CCK-8 assay; format: cell-based, murine; conditions: NIH3T3, normal and IL17RA-deficient cells, varying concentrations, 24 h
Outline: (§1)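 HaCaT and NIH3T3 cells were grown in DMEM with 10% FBS at 37 °C and 5% CO2. IL17RA was knocked down with siRNA and Lipofectamine 2000, and cells were harvested 48 h post-transfection. Normal and knockdown cells were seeded at 1 × 10⁴ cells/ml and exposed to a range of test compound concentrations for 24 h. CCK-8 was added for 4 h and absorbance read at 450 nm. Mean ± SEM, ≥3 independent experiments.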

[6] = target: T2, IL17F (Homo sapiens, UniProt Q96PD4); assay: ELISA binding assay, IL17F; conditions: read at 450 nm
T2 sequence (Q96PD4 31-163): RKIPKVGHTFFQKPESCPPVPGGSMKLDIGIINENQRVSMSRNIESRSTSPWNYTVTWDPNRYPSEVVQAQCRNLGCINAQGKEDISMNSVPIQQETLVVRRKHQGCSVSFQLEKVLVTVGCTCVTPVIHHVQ

[7] = test system: HaCaT cells; assay: Cytotoxicity, CCK-8 assay; format: cell-based, human; conditions: normal and IL17RA-deficient cells, varying concentrations, 24 h
Outline: as §1

[8] = patients, long-term studies; cited from earlier work
[9] = target: T3, Human IL17RA protein (human, UniProt Q96F46 33-320); assay: SPR
[10] = target: T3, Human IL17RA protein; assay: MST

In the case of ASPVIYHL-NH2 [AL-8(0)], the “EC50 for binding to IL17RC” value [1] is reported as “no measurable”, the “Cytotoxicity (cell viability, CCK-8)” value [2] is reported as “not directly cytotoxic” and the “EC50 for binding to IL17A” value [3] is reported as “no measurable”. The “Cytotoxicity (cell viability, CCK-8)” value [4] was “not directly cytotoxic”, the “Cytotoxicity (cell viability, CCK-8)” value [5] was “not directly cytotoxic” and the “EC50 for binding to IL17F” value [6] was “no measurable”. The “Cytotoxicity (cell viability, CCK-8)” value [7] was “not directly cytotoxic”.

For Ixekizumab, the Immunogenicity [8] is listed as “variable immunogenicity”.

In the case of Secukinumab, the ADA incidence rate [8] is listed as under 1%.

B1: AL-8(0) (peptide)
peptide: ASPVIYHL-NH2
Work on B1 yielded a Kd [9] of 83 nM and a Kd [10] of 89 nM.
